From ChEMBL document CHEMBL3627671, “Novel derivatives of nitro-substituted salicylic acids: Synthesis, antimicrobial activity and cytotoxicity” (Bioorg Med Chem, 2015)
In brackets after ≈: the same amount, converted by molar mass.

Key:
Type in all cases: functional
Pseudomonas aeruginosa [1] = experiment: Antibacterial activity against Pseudomonas aeruginosa CCM 1961 after 24 hrs by microdilution broth method; conditions: CCM 1961, 24 h
In short: (§1)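 Mueller-Hinton broth microdilution (modified M07-A07), pH 7.4 (±0.2). Compounds dissolved in DMSO, tested at final 500 to 0.49 µmol/L. Inoculum in sterile water matched to 0.5 McFarland. Incubated in the dark, humid atmosphere, 35 °C, read at 24 and 48 h visually and at 540 nm. MIC taken as ≥95% growth reduction (IC95) versus control.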

Lichtheimia corymbifera [2] = experiment: Antifungal activity against Absidia corymbifera 272 after 24 hrs by microdilution broth method; conditions: Lichtheimia corymbifera, 272, 24 h
In short: (§2)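 CLSI M27-A3 broth microdilution in RPMI 1640 with glutamine, buffered to pH 7.0 with MOPS; DMSO diluent. Yeast inoculum 5 × 10^3 ± 0.2 CFU/mL. Moulds grown on Sabouraud agar 3–10 days before spore harvest, final inoculum 0.5-5 × 10^4 CFU/mL, checked in a Bürker chamber. Incubated dark, humid, 35 °C, read at 24 and 48 h visually and at 540 nm. MIC taken as ≥80% (yeasts) or ≥50% (filamentous) growth reduction versus control.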

Klebsiella pneumoniae [3] = experiment: Antibacterial activity against Klebsiella pneumoniae D 11750/08 after 24 hrs by microdilution broth method; conditions: D 11750/08, 24 h; in short: as §1
Mycobacterium avium [4] = experiment: Antimycobacterial activity against Mycobacterium avium 330/80 after 21 days; conditions: 330/80, 504 h
Enterococcus sp. [5] = experiment: Antibacterial activity against Enterococcus sp. J 14365/08 after 24 hrs by microdilution broth method; conditions: J 14365/08, 24 h; in short: as §1
Klebsiella pneumoniae [6] = experiment: Antibacterial activity against ESBL-positive Klebsiella pneumoniae J 14368/08 after 48 hrs by microdilution broth method; conditions: J 14368/08, 48 h; in short: as §1
Mycobacterium kansasii [7] = experiment: Antimycobacterial activity against Mycobacterium kansasii 235/80 after 7 days; conditions: 235/80, 168 h
In short: (§3)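 Šula's semisynthetic medium micromethod at 37 °C, read after 7, 14 and 21 days. The 1.0 McFarland suspension was diluted 10^-4. MIC determined. 6509/96 is a clinical isolate.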

Escherichia coli [8] = experiment: Antibacterial activity against Escherichia coli CCM4517 after 48 hrs by microdilution broth method; conditions: CCM4517, 48 h; in short: as §1
Staphylococcus aureus [9] = experiment: Antibacterial activity against Staphylococcus aureus CCM 4516/08 after 24 hrs by microdilution broth method; conditions: CCM 4516/08, 24 h
[10] = tested on: Trichophyton mentagrophytes; experiment: Antifungal activity against Trichophyton mentagrophytes 445 after 24 hrs by microdilution broth method; conditions: Trichophyton mentagrophytes, 445, 24 h
[11] = tested on: Staphylococcus epidermidis; experiment: Antibacterial activity against Staphylococcus epidermidis H 6966/08 after 48 hrs by microdilution broth method; conditions: H 6966/08, 48 h; in short: as §1
[12] = tested on: Mycobacterium tuberculosis; experiment: Antimycobacterial activity against Mycobacterium tuberculosis H37Rv 331/88 after 21 days; conditions: H37Rv 331/88, 504 h
Staphylococcus aureus [13] = experiment: Antibacterial activity against methicillin-resistant Staphylococcus aureus H 5996/08 after 24 hrs by microdilution broth method; conditions: H 5996/08, 24 h
Mycobacterium kansasii [14] = experiment: Antimycobacterial activity against Mycobacterium kansasii 6509/96 after 7 days; conditions: 6509/96, 168 h; in short: as §3
Staphylococcus aureus [15] = experiment: Antibacterial activity against Staphylococcus aureus CCM 4516/08 after 48 hrs by microdilution broth method; conditions: CCM 4516/08, 48 h
Mycobacterium kansasii [16] = experiment: Antimycobacterial activity against Mycobacterium kansasii 235/80 after 21 days; conditions: 235/80, 504 h; in short: as §3
Candida albicans [17] = experiment: Antifungal activity against Candida albicans ATCC 44859 after 24 hrs by microdilution broth method; conditions: ATCC 44859, 24 h; in short: as §2
Nakaseomyces glabratus [18] = experiment: Antifungal activity against Candida glabrata 20/I after 24 hrs by microdilution broth method; in short: as §2
Mycobacterium kansasii [19] = experiment: Antimycobacterial activity against Mycobacterium kansasii 6509/96 after 14 days; conditions: 6509/96, 336 h; in short: as §3
Trichosporon asahii [20] = experiment: Antifungal activity against Trichosporon asahii 1188 after 48 hrs by microdilution broth method; conditions: Trichosporon asahii, 1188, 48 h; in short: as §2
Staphylococcus aureus [21] = experiment: Antibacterial activity against methicillin-resistant Staphylococcus aureus H 5996/08 after 48 hrs by microdilution broth method; conditions: H 5996/08, 48 h
Candida tropicalis [22] = experiment: Antifungal activity against Candida tropicalis 156 after 48 hrs by microdilution broth method; conditions: Candida tropicalis, 156, 48 h; in short: as §2
Pseudomonas aeruginosa [23] = experiment: Antibacterial activity against Pseudomonas aeruginosa CCM 1961 after 48 hrs by microdilution broth method; conditions: CCM 1961, 48 h; in short: as §1
Trichosporon asahii [24] = experiment: Antifungal activity against Trichosporon asahii 1188 after 24 hrs by microdilution broth method; conditions: Trichosporon asahii, 1188, 24 h; in short: as §2
Mycobacterium kansasii [25] = experiment: Antimycobacterial activity against Mycobacterium kansasii 6509/96 after 21 days; conditions: 6509/96, 504 h; in short: as §3
Mycobacterium avium [26] = experiment: Antimycobacterial activity against Mycobacterium avium 330/80 after 14 days; conditions: 330/80, 336 h
Enterococcus sp. [27] = experiment: Antibacterial activity against Enterococcus sp. J 14365/08 after 48 hrs by microdilution broth method; conditions: J 14365/08, 48 h; in short: as §1
[28] = tested on: Mycobacterium tuberculosis; experiment: Antimycobacterial activity against Mycobacterium tuberculosis H37Rv 331/88 after 14 days; conditions: H37Rv 331/88, 336 h
Escherichia coli [29] = experiment: Antibacterial activity against Escherichia coli CCM4517 after 24 hrs by microdilution broth method; conditions: CCM4517, 24 h; in short: as §1
Candida tropicalis [30] = experiment: Antifungal activity against Candida tropicalis 156 after 24 hrs by microdilution broth method; conditions: Candida tropicalis, 156, 24 h; in short: as §2
Nakaseomyces glabratus [31] = experiment: Antifungal activity against Candida glabrata 20/I after 48 hrs by microdilution broth method; in short: as §2
Pichia kudriavzevii [32] = experiment: Antifungal activity against Candida krusei E28 after 24 hrs by microdilution broth method; conditions: E28, 24 h; in short: as §2
[33] = tested on: Staphylococcus epidermidis; experiment: Antibacterial activity against Staphylococcus epidermidis H 6966/08 after 24 hrs by microdilution broth method; conditions: H 6966/08, 24 h; in short: as §1
Aspergillus fumigatus [34] = experiment: Antifungal activity against Aspergillus fumigatus 231 after 24 hrs by microdilution broth method; conditions: Aspergillus fumigatus, 231, 24 h; in short: as §2
[35] = tested on: Trichophyton mentagrophytes; experiment: Antifungal activity against Trichophyton mentagrophytes 445 after 48 hrs by microdilution broth method; conditions: Trichophyton mentagrophytes, 445, 48 h
Klebsiella pneumoniae [36] = experiment: Antibacterial activity against Klebsiella pneumoniae D 11750/08 after 48 hrs by microdilution broth method; conditions: D 11750/08, 48 h; in short: as §1
Mycobacterium kansasii [37] = experiment: Antimycobacterial activity against Mycobacterium kansasii 235/80 after 14 days; conditions: 235/80, 336 h; in short: as §3
Lichtheimia corymbifera [38] = experiment: Antifungal activity against Absidia corymbifera 272 after 48 hrs by microdilution broth method; conditions: Lichtheimia corymbifera, 272, 48 h; in short: as §2
Candida albicans [39] = experiment: Antifungal activity against Candida albicans ATCC 44859 after 48 hrs by microdilution broth method; conditions: ATCC 44859, 48 h; in short: as §2
Aspergillus fumigatus [40] = experiment: Antifungal activity against Aspergillus fumigatus 231 after 48 hrs by microdilution broth method; conditions: Aspergillus fumigatus, 231, 48 h; in short: as §2
Klebsiella pneumoniae [41] = experiment: Antibacterial activity against ESBL-positive Klebsiella pneumoniae J 14368/08 after 24 hrs by microdilution broth method; conditions: J 14368/08, 24 h; in short: as §1
Pichia kudriavzevii [42] = experiment: Antifungal activity against Candida krusei E28 after 48 hrs by microdilution broth method; conditions: E28, 48 h; in short: as §2

SMILES: O=C(Nc1cccc(F)c1)c1ccc([N+](=O)[O-])cc1O
- MIC (Pseudomonas aeruginosa [1]): > 500 µM
- MIC (Lichtheimia corymbifera [2]): 250 µM (≈ 69.1 µg/mL)
- MIC (Klebsiella pneumoniae [3]): 500 µM (≈ 138 µg/mL)
- MIC (Mycobacterium avium [4]): 125 µM (≈ 34.5 µg/mL)
- MIC (Enterococcus sp. [5]): 500 µM (≈ 138 µg/mL)
- MIC (Klebsiella pneumoniae [6]): 500 µM (≈ 138 µg/mL)
- MIC (Mycobacterium kansasii [7]): 16 µM (≈ 4.42 µg/mL)
- MIC (Escherichia coli [8]): 250 µM (≈ 69.1 µg/mL)
- MIC (Staphylococcus aureus [9]): 15.6 µM (≈ 4.31 µg/mL)
- MIC [10]: 500 µM (≈ 138 µg/mL)
- MIC [11]: 31.2 µM (≈ 8.63 µg/mL)
- MIC [12]: 16 µM (≈ 4.42 µg/mL)
- MIC (Staphylococcus aureus [13]): 15.6 µM (≈ 4.31 µg/mL)
- MIC (Mycobacterium kansasii [14]): 16 µM (≈ 4.42 µg/mL)
- MIC (Staphylococcus aureus [15]): 31.2 µM (≈ 8.63 µg/mL)
- MIC (Mycobacterium kansasii [16]): 32 µM (≈ 8.84 µg/mL)
- MIC (Candida albicans [17]): 250 µM (≈ 69.1 µg/mL)
- MIC (Nakaseomyces glabratus [18]): > 500 µM
- MIC (Mycobacterium kansasii [19]): 32 µM (≈ 8.84 µg/mL)
- MIC (Trichosporon asahii [20]): 250 µM (≈ 69.1 µg/mL)
- MIC (Staphylococcus aureus [21]): 31.2 µM (≈ 8.63 µg/mL)
- MIC (Candida tropicalis [22]): 500 µM (≈ 138 µg/mL)
- MIC (Pseudomonas aeruginosa [23]): > 500 µM
- MIC (Trichosporon asahii [24]): 250 µM (≈ 69.1 µg/mL)
- MIC (Mycobacterium kansasii [25]): 32 µM (≈ 8.84 µg/mL)
- MIC (Mycobacterium avium [26]): 62.5 µM (≈ 17.3 µg/mL)
- MIC (Enterococcus sp. [27]): > 500 µM
- MIC [28]: 16 µM (≈ 4.42 µg/mL)
- MIC (Escherichia coli [29]): 250 µM (≈ 69.1 µg/mL)
- MIC (Candida tropicalis [30]): 250 µM (≈ 69.1 µg/mL)
- MIC (Nakaseomyces glabratus [31]): > 500 µM
- MIC (Pichia kudriavzevii [32]): 62.5 µM (≈ 17.3 µg/mL)
- MIC [33]: 15.6 µM (≈ 4.31 µg/mL)
- MIC (Aspergillus fumigatus [34]): 250 µM (≈ 69.1 µg/mL)
- MIC [35]: 500 µM (≈ 138 µg/mL)
- MIC (Klebsiella pneumoniae [36]): > 500 µM
- MIC (Mycobacterium kansasii [37]): 16 µM (≈ 4.42 µg/mL)
- MIC (Lichtheimia corymbifera [38]): 250 µM (≈ 69.1 µg/mL)
- MIC (Candida albicans [39]): 500 µM (≈ 138 µg/mL)
- MIC (Aspergillus fumigatus [40]): 250 µM (≈ 69.1 µg/mL)
- MIC (Klebsiella pneumoniae [41]): 500 µM (≈ 138 µg/mL)
- MIC (Pichia kudriavzevii [42]): 62.5 µM (≈ 17.3 µg/mL)
